Test results taken from ChEMBL document CHEMBL1157464, “1-[(3-Aryloxy-3-aryl)propyl]-1H-imidazoles, new imidazoles with potent activity against Candida albicans and dermatophytes. Synthesis, structure-activity relationship, and molecular modeling studies” (J Med Chem, 2008).
≈ marks a conversion by molar mass, not a printed value.

Assays:
Candida parapsilosis = test: Antifungal activity against Candida parapsilosis ATCC 22019 at 35 degC after 48 hrs by broth microdilution test; assay type: functional; settings: Lodderomyces parapsilosis, ATCC 22019, 48 h; for MFC: read-out: MFC; for MIC: read-out: MIC
How it was run: (§1)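 Broth microdilution per NCCLS M27-A2. Stocks in 100% DMSO, diluted in RPMI 1640 with 0.165 M MOPS at pH 7.0; final range 0.25–128 µg/mL. Inoculum 1000–5000 cells/mL from SDA subcultures. […] C. parapsilosis ATCC22019 served as QC strain.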

[1] = Therapeutic index, ratio of CC50 for human K562 cells to MIC90 for Candida albicans ATCC 10261; assay type: cell-based
How it was run: (§2)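 Therapeutic index calculated as CC50 in the given cell line divided by MIC90.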

Arthrodermataceae [2] = test: Antifungal activity against dermatophytes at 28 degC after 5 days by broth microdilution test; settings: for MFC: Arthrodermataceae
Candida albicans [3] = test: Antifungal activity against Candida albicans ATCC 10261 at 35 degC after 48 hrs by broth microdilution test; assay type: functional; settings: Candida albicans, ATCC 10261, 48 h; for MIC: read-out: MIC; for MIC50: read-out: MIC50; for MIC90: read-out: MIC90; how it was run: as §1
[4] = Therapeutic index, ratio of CC50 for human U937 cells to MIC90 for Candida albicans ATCC 10261; assay type: cell-based, U-937; how it was run: as §2
Candida albicans [5] = test: Antifungal activity against Candida albicans ATCC 10261 at 35 degC after 48 to 96 hrs by broth microdilution test; assay type: functional; settings: for MFC: Candida albicans, ATCC 10261, read-out: MFC
How it was run: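 Minimal fungicidal concentration for Candida. […] MFC is the lowest concentration allowing fewer than two colonies (99% killing).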

Arthrodermataceae [6] = test: Antifungal activity against dermatophytes at 28 degC after 7 days by broth microdilution test; assay type: functional; settings: 168 h
How it was run: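 Ten clinical isolates (two M. canis, five M. gypseum, three T. mentagrophytes) tested by NCCLS M38-A broth microdilution in MOPS-buffered RPMI 1640, pH 7.0, over 0.25–128 µg/mL. Conidial/hyphal suspension from PDA slants (28 °C, 7 days) adjusted to 65–70% transmittance at OD530, then diluted 1:50.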

Candida albicans [7] = test: Antifungal activity against fluconazole-resistant Candida albicans isolated from oropharyngeal or vaginal disease patient after 48 hrs by broth microdilution test; assay type: functional
Arthrodermataceae [8] = test: Antifungal activity against dermatophytes at 28 degC after 48 to 96 hrs by broth microdilution test
[9] = Cytotoxicity against human K562 cells after assessed as reduction of cell viability 24 hrs by MTT assay; assay type: cell-based
How it was run: (§3)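 U937 and K562 cells, from ATCC, plated at 5 × 10^4/mL in phenol-red-free RPMI-1640 with 20% FBS and penicillin/streptomycin. Compounds added 2 h later at 25–100 µg/mL, then 24 h at 37 °C. MTT at 1 mg/mL for 3 h, formazan dissolved in isopropanol with 0.1 N HCl, absorbance read at 570 nm. CC50 is the concentration reducing viability by 50% versus the drug-free control.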

Candida albicans [10] = test: Antifungal activity against fluconazole-sensitive Candida albicans Fe40 at 35 degC after 48 hrs by broth microdilution test; assay type: functional; how it was run: as §1
[11] = Cytotoxicity against human U937 cells assessed as reduction of cell viability after 24 hrs by MTT assay; assay type: cell-based, U-937; how it was run: as §3

SMILES | MFC (Candida parapsilosis) [µg/mL] | MIC (Candida parapsilosis) [µg/mL] | selectivity ratio [1] | MFC90 (Arthrodermataceae [2]) [µg/mL] | MFC (Arthrodermataceae [2]) [µg/mL] | MIC (Candida albicans [3]) [µg/mL] | MIC50 (Candida albicans [3]) [µg/mL] | MIC90 (Candida albicans [3]) [µg/mL] | selectivity ratio [4] | MFC50 (Candida albicans [5]) [µg/mL] | MFC90 (Candida albicans [5]) [µg/mL] | MFC (Candida albicans [5]) [µg/mL] | MIC (Arthrodermataceae [6]) [µg/mL] | MIC50 (Arthrodermataceae [6]) [µg/mL] | MIC90 (Arthrodermataceae [6]) [µg/mL] | MIC (Candida albicans [7]) [µg/mL] | MFC50 (Arthrodermataceae [8]) [µg/mL] | CC50 at 24 h [9] [µM] | MIC (Candida albicans [10]) [µg/mL] | CC50 at 24 h [11] [µM]
Cc1ccc(OC(CCn2ccnc2)c2ccc(Cl)cc2)cc1 (stereo not given) | 4 (≈ 12.2 µM) | 2 (≈ 6.12 µM) | 56.8 | 32 (≈ 97.9 µM) | 28.8 (≈ 88.1 µM) | 3.2 (≈ 9.79 µM) | 2 (≈ 6.12 µM) | 4 (≈ 12.2 µM) | 81.3 | 8 (≈ 24.5 µM) | 16 (≈ 49 µM) | 10 (≈ 30.6 µM) | 4.6 (≈ 14.1 µM) | 4 (≈ 12.2 µM) | 8 (≈ 24.5 µM) | 5.6 (≈ 17.1 µM) | 32 (≈ 97.9 µM) | 227 | 2 (≈ 6.12 µM) | 325
Cc1ccc(C(CCn2ccnc2)Oc2ccc(Cl)cc2)cc1 (stereo not given) | 8 (≈ 24.5 µM) | 4 (≈ 12.2 µM) | 42.8 | 32 (≈ 97.9 µM) | 25.6 (≈ 78.3 µM) | 2.4 (≈ 7.34 µM) | 2 (≈ 6.12 µM) | 4 (≈ 12.2 µM) | 42 | 8 (≈ 24.5 µM) | 16 (≈ 49 µM) | 12 (≈ 36.7 µM) | 3.8 (≈ 11.6 µM) | 4 (≈ 12.2 µM) | 4 (≈ 12.2 µM) | 3.6 (≈ 11 µM) | 32 (≈ 97.9 µM) | 171 | 2 (≈ 6.12 µM) | 168
